Screens from PubChem.
HCT116 PTEN-null = PTEN-deleted cell growth suppression; HCT116 PTEN-null viability, CellTiter-Glo, 60 h; stronger effect = lower value; viability, % at 10 µM; 1.2% of 140,000 active; AID 827;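 active = viability at or below a set limit, 4 SD under the median of all tested compounds, cut at about 3.7% in these data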;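 also: PTEN knockout HCT116 line with beta catenin targeted HCT116 as companion control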
PMI act satM6P = PMI (human) activation, high substrate; P34949; coupled PMI enzyme assay, resazurin fluorescence, 20 min; stronger effect = higher value; 1 = untreated enzyme, 0 = substrate-free blank; activation factor at 20 µM; 0.34% of 190,000 active; AID 1216;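 active = activation factor of 2 or more at 20 µM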
Target sequence (P34949 whole entry, looked up): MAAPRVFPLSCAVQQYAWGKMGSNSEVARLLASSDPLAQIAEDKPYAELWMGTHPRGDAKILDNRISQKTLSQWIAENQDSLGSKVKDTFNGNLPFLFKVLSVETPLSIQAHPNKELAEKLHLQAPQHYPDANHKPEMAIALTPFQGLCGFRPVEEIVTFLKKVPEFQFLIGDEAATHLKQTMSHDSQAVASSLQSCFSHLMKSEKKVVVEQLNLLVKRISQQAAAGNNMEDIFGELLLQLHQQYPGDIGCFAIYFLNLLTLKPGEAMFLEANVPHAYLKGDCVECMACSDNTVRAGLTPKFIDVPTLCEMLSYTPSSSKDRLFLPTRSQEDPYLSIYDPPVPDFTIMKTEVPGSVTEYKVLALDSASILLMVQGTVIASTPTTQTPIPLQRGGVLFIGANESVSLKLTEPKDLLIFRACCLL
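Test system: human phosphomannose isomerase with PGI, G6PDH, diaphorase coupling enzymes / Doses: 20 µM compound, 1% DMSO / Times: enzyme reaction with compound 20 min at room temperature / Measured by: Diaphorase-driven resazurin-to-resorufin fluorescence, excitation 544, emission 590 nm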
L major viab = Leishmania major promastigote growth inhibition. Leishmania major promastigotes, resazurin fluorescence viability. inhibition, % at 10 µM. 9% of 200,000 active; in the data active = inhibition above about 50%;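 also: promastigotes grown with compound for 44 hours at 28 °C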
PMI activator = phosphomannose isomerase (human) activation | P34949 | purified human PMI, coupled resazurin fluorescence, 20 min; stronger effect = higher value; 1 = vehicle control, 0 substrate-free wells | activation factor at 20 µM | 0.005% of 190,000 active | AID 1214;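 active = activation factor of 2 or more at 20 µM, relative to plate controls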
HCT116 bCat-KO = beta-catenin-lacking colon tumor cell growth suppression | 1.5% of 140,000 active | viability, % at 10 µM | AID 818 | HCT116 beta-catenin knockout viability, CellTiter-Glo, 60 h; stronger effect = lower value;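 active = viability at or under a set limit, the compound median less 4 SD, cut at about 6% in these data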
A number is an active result; . = inactive; / = no result shown. Sampled rows, rich in hits. Any-hit rate of the full collection: about 9.6%.

SMILES	HCT116 PTEN-null	PMI act satM6P	L major viab	PMI activator	HCT116 bCat-KO
NCCOc1ccc(C23CC4CC(CC(C4)C2)C3)cc1	/	.	101	.	/
CN(C)Cc1c(O)ccc2oc(Cc3ccccc3)cc12	.	.	76.9	.	.
C/C(=N/NC(=O)CNC(=O)c1ccccn1)c1ccccc1	.	.	.	.	.
CS(=O)(=O)N(CC(=O)NC1CCCC1)C1CCCCC1	/	.	.	.	/
O=C(Nc1ccccc1-c1ccccc1)C12CC3CC(CC(C3)C1)C2	.	.	89	.	.
CCc1ccc(OCC(=O)NC(NC(=S)Nc2ccccc2)C(Cl)(Cl)Cl)cc1 (stereo unspecified)	.	.	.	.	2.4
CCOC(=O)C1=C(N)OC2=C(C(=O)CC(C)(C)C2)C1c1cccs1 (stereo unspecified)	.	.	.	.	.
O=C(NNC(=O)C1CCN(Cc2ccc(F)cc2Cl)CC1)Nc1ccc([N+](=O)[O-])cc1	/	.	.	.	/
c1ccc(COc2ccccc2CNc2nn[nH]n2)cc1	/	.	.	.	/
COc1ccc(C2CC(c3ccccc3)=NN2c2ccc(S(N)(=O)=O)cc2)cc1 (stereo unspecified)	/	.	.	.	/
O=C(/C=C/c1ccccc1F)c1ccoc1	.	.	.	.	5.3
O=C(NCC1CCCO1)C(c1ccc(F)cc1)N(CC1CCCO1)C(=O)c1ccc(-c2ccccc2)[nH]1 (stereo unspecified)	/	.	.	.	/
O=[N+]([O-])c1nn(-c2ccc3c(c2)OCCO3)n(O)c1=NC1CCCCC1	.	.	70	.	.
O=C(/C=C/c1ccccc1)N1CCC(c2ccccc2)C1 (stereo unspecified)	.	.	.	.	.
CCOC(=O)C1CCCn2c1nc1sc3c(c1c2=O)CCCC3 (stereo unspecified)	.	.	.	.	.
CSc1ncccc1C(=O)OCC(=O)NC(C)C	/	.	.	.	/
Cc1cc(C)n(-c2nnc(NC(C)(C)C)nn2)n1	.	.	.	.	.
Cc1cc(Cl)c(S(=O)(=O)N2CCSCC2)cc1OCC(=O)NC1CCCCC1	.	.	.	.	.
C/C(=N\Nc1cccc(C(=O)O)c1)c1ccc(Cl)s1	/	2.6	.	.	/
Cc1ccc(-c2nn(-c3ccccc3)c3[nH]c(=O)c(CNCCN(C)C)cc23)cc1	/	.	/	.	/
CN(C)C=NC(=O)c1cc(C(=O)c2ccccc2)c[nH]1	/	.	.	.	/
CC(NC(=O)CCN1C(=O)c2ccccc2C1=O)c1ccc2c(c1)CCCC2 (stereo unspecified)	.	.	.	.	.
CC(=O)c1cccc(NC(=O)c2onc(C)c2Cl)c1	.	.	.	.	.
CCn1cc(CCC(=O)O)c(C)n1	/	2.3	.	.	/
CC(C)OCCCNc1ncnc2c1[nH]c1ccccc12	.	.	70	.	.
SMILES	HCT116 PTEN-null	PMI act satM6P	L major viab	PMI activator	HCT116 bCat-KO
Cc1ccc(-n2cc(-c3ccccc3)c3c(NN4CCOCC4)ncnc32)cc1	.	.	81	.	.
C#CCNC(=O)C1=C[C@H](C2CCCCC2)[C@@H](CCCO)[C@H](OCC)O1	/	.	.	.	/
CSc1ccccc1C(=O)C1CCCN(Cc2c(C)n(C)n(-c3ccccc3)c2=O)C1 (stereo unspecified)	/	.	.	.	/
COC(=O)c1cc2c(ccn2-c2ccc(F)cc2)n1C(C)C	.	.	.	.	.
CNCC/C=C1/c2ccccc2CSc2ccccc21	.	.	90	.	.
Cc1ccc(-c2csc(NC(=O)c3ccc(S(=O)(=O)N4CCc5ccccc54)cc3)n2)cc1	.	.	100.0	.	.
OCCC1CN(Cc2ccccc2OC2CCCC2)CCN1Cc1ccsc1 (stereo unspecified)	/	.	60.6	.	/
COc1cccc(OCCCn2cc(/C=C3/C(=N)N4C=C(C)SC4=NC3=O)c3ccccc32)c1	.	.	95	.	.
Cc1ccc2c(c1)c1c(n2CC(O)CNC(C)(C)C)CCCC1 (stereo unspecified)	.	.	82	.	.
O=C(N1CCN(c2ccccc2)CC1)C12CC3CC(CC(C3)C1)C2	.	.	95	.	.
CC(C)(C)c1ccc(OCc2ccc(C(=O)N/N=C/c3ccc(O)c(O)c3)cc2)cc1	/	.	100	.	/
CS(=O)(=O)N(CC(=O)NC1CC1)C1CCCCC1	.	.	.	.	.
Cc1c(N2C(=O)CS/C2=N\N=C\c2ccc(Br)cc2)c(=O)n(-c2ccccc2)n1C	.	.	.	.	.
Cc1ccc(CNC(=O)CN(Cc2ccccc2)S(C)(=O)=O)cc1	.	.	.	.	.
CN1/C(=C\C=[N+](C)c2ccccc2)C(C)(C)c2ccccc21	.	.	100	.	.
Cc1cc(Cl)ccc1OCC(=O)NCCCCc1ccccc1	.	.	.	.	.
CCC(=O)N1CCN(c2nc(-c3ccccc3)c3c(c2C#N)CCCC3)CC1	.	.	76	.	.
Cc1oc2c(c1C(=O)NCc1cccnc1)C(=O)c1ccccc1C2=O	/	.	100	.	/
CC1CCN(Cc2csc(N)n2)CC1	.	.	.	.	.
Cc1ccc(S(=O)(=O)CCC(=O)OCc2ccc(Cl)cc2)cc1	.	.	55	.	.
COc1ccc(N2CCN(C(c3ccccc3OC)c3nnnn3C3CCCC3)CC2)cc1 (stereo unspecified)	.	.	59.3	.	.
COCCNC(=O)C(=O)N/N=C/c1cccs1	/	.	.	.	/
CCc1c(O)cc(=O)n(-c2ccccc2)c1-c1ccccc1	.	.	.	.	.
CCn1c(/N=C/c2ccccc2NS(=O)(=O)c2ccc(C)cc2)nc2ccccc21	.	.	85	.	.
Cc1ccccc1C(=O)c1cccn1CC(=O)NCCC1=CCCCC1	/	.	.	.	/
SMILES	HCT116 PTEN-null	PMI act satM6P	L major viab	PMI activator	HCT116 bCat-KO
COc1cccc(CNC(=O)CCC2CCCN(C(=O)c3csc(C(C)C)n3)C2)c1 (stereo unspecified)	/	.	.	.	/
CC(=O)Nc1cccc(NC(=O)Cc2nc(-c3ccccc3)sc2-c2ccc(C)cc2)c1	1.4	.	.	.	.
CC(=O)Nc1ccccc1/C=C/c1ccc2c(C)cc(C)c(O)c2n1	3.3	.	.	.	.
CCOC(=O)c1cc(-c2ccccc2)sc1NC(=O)COC(=O)c1ccc(Cl)c(S(N)(=O)=O)c1	/	.	91	.	/
Cc1ccc(CC2(O)CC(C)N(C)CC2C)c(C)c1 (stereo unspecified)	.	.	69	.	.
CCOC(=O)CSc1cccc2cccnc12	2.7	.	91	.	6.0
COc1cc(/C=N/Nc2nc(C)cc(C)n2)ccc1OC(=O)c1ccco1	.	.	51.5	.	.
COC(=O)C1=C(C)NC(=O)CC1c1cc2c(cc1Br)OCO2 (stereo unspecified)	.	.	.	.	.
CC(C)N1C(=O)S/C(=C/c2cccnc2)C1=O	.	.	71.0	.	.
O=[N+]([O-])c1ccc(OC/C=C2\Oc3ccc([N+](=O)[O-])cc3C2N2CCOCC2)cc1 (stereo unspecified)	.	.	.	.	.
COc1ccc2oc(C(=O)OCC(=O)NCCN3C(=O)CSC3=O)c(C)c2c1	.	.	.	.	.
CCOC(=O)c1cnc(Nc2nc3ccccc3o2)nc1CSc1ncccn1	/	/	.	/	/
